Article PMC10839117 (Cell chemical biology, 2023)
“Also recorded” adds a separate entry of the source. Primed or numbered codes have the meaning given here. Where no end group is shown, it is not given here. [ ]: non-standard residue; d: D form. two‑PEG linker = not defined here; YHJ1039 = not defined here; PEG2′ = two-PEG linker

Tests used:
[1] = biological target: WEE1-nanoluciferase fusion protein (Homo sapiens, UniProt P30291); assay: WEE1 cellular engagement assay; format: cell-based; conditions: nano-BRET, HEK-293T cells, one hour
Chain of WEE1-nanoluciferase fusion protein (P30291 whole entry, the tested form may be a part): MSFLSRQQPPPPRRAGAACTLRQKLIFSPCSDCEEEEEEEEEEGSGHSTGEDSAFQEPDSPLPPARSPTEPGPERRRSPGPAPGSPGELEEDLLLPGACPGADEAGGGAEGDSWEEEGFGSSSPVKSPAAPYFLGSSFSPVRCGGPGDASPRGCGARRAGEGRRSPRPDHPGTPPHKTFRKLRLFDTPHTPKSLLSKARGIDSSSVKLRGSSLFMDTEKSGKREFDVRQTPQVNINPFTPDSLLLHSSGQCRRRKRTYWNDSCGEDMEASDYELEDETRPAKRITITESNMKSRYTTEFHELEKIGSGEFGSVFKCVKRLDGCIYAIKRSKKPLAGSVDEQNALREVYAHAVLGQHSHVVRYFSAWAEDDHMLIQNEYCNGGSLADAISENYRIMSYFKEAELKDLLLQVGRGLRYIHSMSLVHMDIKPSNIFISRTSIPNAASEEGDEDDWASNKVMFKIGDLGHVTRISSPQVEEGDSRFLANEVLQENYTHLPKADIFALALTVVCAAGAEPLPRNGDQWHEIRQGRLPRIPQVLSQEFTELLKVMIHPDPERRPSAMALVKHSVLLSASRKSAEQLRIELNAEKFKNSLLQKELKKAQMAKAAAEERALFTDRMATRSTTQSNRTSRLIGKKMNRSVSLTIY
Summary of the method: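 HEK-293T cells were transiently transfected with a WEE1-nanoluciferase plasmid. The next day they were replated at 8,000 cells/well in phenol red-free DMEM with 4% FBS, together with K-5 tracer and 2 μM MLN4924. After 1 h, DMSO-normalised test compound was added. One hour later, nano-BRET detection reagent was added. The BRET ratio (610/450 nm) was normalised to DMSO wells.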

[2] = system: NEK9, FAK, CDK4, CDK6, and WEE1; assay: Kinase degradation by Western blotting, MOLM-14 cells; format: cell-based, human; conditions: 24 hours; for kinase degradation activity compared between compounds: Western blot, DB0614 comparison at 1 μM
[3] = cited from earlier work
NEK9 = biological target: T1, NEK9 (Homo sapiens, UniProt Q8TD19); assay: Kinase degradation by Western blotting, NEK9; format: cell-based; conditions: read-out: DC50 NEK9, MOLM-14 cells, 24 hours
T1 sequence (Q8TD19 1-979): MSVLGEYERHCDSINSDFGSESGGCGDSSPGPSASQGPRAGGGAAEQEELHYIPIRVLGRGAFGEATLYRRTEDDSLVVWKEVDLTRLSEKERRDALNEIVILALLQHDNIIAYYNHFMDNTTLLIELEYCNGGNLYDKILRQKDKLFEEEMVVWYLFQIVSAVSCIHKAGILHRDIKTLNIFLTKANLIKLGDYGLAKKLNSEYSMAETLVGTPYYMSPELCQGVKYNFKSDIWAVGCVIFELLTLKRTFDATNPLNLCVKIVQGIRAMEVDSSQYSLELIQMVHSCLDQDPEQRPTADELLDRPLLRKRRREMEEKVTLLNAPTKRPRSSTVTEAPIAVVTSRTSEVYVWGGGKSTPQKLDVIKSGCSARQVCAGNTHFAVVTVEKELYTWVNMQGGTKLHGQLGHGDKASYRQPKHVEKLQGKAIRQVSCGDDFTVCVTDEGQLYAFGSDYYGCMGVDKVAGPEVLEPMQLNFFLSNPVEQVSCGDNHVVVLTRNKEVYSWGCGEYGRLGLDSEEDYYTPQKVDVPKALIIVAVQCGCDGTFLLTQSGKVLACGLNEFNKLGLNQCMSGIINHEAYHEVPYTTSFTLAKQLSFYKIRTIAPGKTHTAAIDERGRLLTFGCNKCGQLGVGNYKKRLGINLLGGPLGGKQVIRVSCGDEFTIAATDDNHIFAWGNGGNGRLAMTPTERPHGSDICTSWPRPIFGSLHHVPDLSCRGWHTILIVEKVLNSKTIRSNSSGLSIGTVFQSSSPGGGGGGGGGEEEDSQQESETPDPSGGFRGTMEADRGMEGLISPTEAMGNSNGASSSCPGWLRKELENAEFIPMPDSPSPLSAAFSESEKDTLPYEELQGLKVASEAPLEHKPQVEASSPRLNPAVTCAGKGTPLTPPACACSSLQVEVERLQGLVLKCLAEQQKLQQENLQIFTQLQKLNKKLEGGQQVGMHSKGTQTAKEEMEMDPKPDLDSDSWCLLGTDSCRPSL
Summary of the method: (§1)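 MOLM-14 cells (RPMI-1640, 10% FBS, 37°C, 5% CO2) were exposed to test compound for 24 h. Cells were washed in PBS, lysed with protease inhibitors, and equal protein was boiled in SDS sample buffer. Blots were blocked for at least 1 h in TBST/5% milk, then probed with kinase antibodies at 1:1,000 and HRP secondaries at 1:10,000. DC50 was taken from quantitative Western blotting.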

MOLM-14 cells = assay: Cell proliferation assay; format: cell-based, human
Summary of the method: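 MOLM-14 cells were plated at low density and treated in triplicate or quadruplicate with DMSO-balanced test compound, with or without MLN4924. After 72 h, CellTiter-Glo was added for 10–15 min at room temperature and luminescence was read. Signal was normalised to DMSO-only wells, or to DMSO plus MLN4924 at the matching MLN4924 concentration.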

KLHDC2-WEE1 = KLHDC2-WEE1 (Homo sapiens, UniProt P30291+Q9Y2U9); assay: GST pulldown assay with purified KLHDC2 and WEE1 proteins; format: binding
Chain of KLHDC2-WEE1 (P30291 299-569 limits assumed, one chain of several): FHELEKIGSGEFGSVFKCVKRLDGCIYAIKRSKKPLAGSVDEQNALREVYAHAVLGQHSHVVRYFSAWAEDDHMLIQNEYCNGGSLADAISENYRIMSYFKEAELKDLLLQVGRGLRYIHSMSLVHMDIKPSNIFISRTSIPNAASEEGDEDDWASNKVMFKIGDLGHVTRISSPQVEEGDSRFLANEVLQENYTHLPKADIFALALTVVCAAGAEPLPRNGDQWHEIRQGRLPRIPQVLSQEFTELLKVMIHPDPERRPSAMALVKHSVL
Summary of the method: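 Purified proteins were His6-GST-KLHDC2 (propeller domain, residues 1-362, lacking the autoinhibitory C-terminus; E. coli-expressed) and the WEE1 kinase domain with its tag removed by TEV. They were incubated with DMSO or test compound for 1 h on ice in 20 mM Tris-HCl pH 8.5, 150 mM NaCl, 1 mM TCEP, 0.05% NP-40 substitute. Glutathione-agarose was added for 1 h at 4°C, followed by three washes. Bound material was analysed by SDS-PAGE.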

WEE1 and CDK4 = assay: Kinase degradation by Western blotting in a panel of cancer cell lines; format: cell-based, human; conditions: 1 μM
Summary of the method: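 Cancer cell lines were grown in RPMI-1640 (MOLM-14, MV-4-11, MOLT-4, DLD1, K562, SW480, MDA-MB-231, MCF7), EMEM (Detroit 551) or DMEM (GIST-T1, Hs27), each with 10% FBS and 1% pen-strep at 37°C, 5% CO2. Cells were treated with test compound, washed in PBS and lysed with protease inhibitors. Equal protein was blotted; membranes were blocked in TBST/5% milk, then probed with primaries at 1:1,000 and HRP secondaries at 1:10,000.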

KLHDC2 = biological target: T2, KLHDC2 (Homo sapiens, UniProt Q9Y2U9); assay: TR-FRET binding assay, KLHDC2
T2 sequence (Q9Y2U9 1-362): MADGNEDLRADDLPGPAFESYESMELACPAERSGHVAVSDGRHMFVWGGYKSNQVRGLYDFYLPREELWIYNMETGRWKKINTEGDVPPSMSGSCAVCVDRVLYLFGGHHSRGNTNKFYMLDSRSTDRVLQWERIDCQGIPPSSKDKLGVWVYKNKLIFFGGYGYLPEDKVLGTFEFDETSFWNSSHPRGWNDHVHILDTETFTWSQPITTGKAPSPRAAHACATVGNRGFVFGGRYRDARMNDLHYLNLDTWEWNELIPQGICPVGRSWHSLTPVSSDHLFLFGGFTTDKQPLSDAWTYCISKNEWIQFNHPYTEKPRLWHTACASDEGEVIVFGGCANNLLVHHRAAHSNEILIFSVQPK

[4] = biological target: WEE1 kinase domain (residues 290-576) (Homo sapiens, UniProt P30291); assay: HiBiT degradation assay, WEE1 kinase domain; format: cell-based
Chain of WEE1 kinase domain (residues 290-576) (P30291 290-576): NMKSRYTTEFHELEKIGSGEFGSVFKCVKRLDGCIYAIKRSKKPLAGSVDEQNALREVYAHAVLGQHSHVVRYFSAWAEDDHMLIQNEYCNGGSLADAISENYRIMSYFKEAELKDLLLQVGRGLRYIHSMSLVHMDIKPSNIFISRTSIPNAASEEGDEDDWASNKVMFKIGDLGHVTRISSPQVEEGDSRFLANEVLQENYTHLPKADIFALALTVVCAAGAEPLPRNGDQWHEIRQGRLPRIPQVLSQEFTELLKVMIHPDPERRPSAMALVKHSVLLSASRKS
Summary of the method: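 Pooled selected cells, checked for kinase expression by lytic HiBiT, grown with 10% FBS and 1% penicillin-streptomycin at 37°C, 5% CO2. Cells were dispensed and treated in triplicate or quadruplicate with DMSO balanced, then lysed for HiBiT luminescence after 6 h. For the MLN4924 arm, cells were pretreated 2 h with 1 μM MLN4924. HiBiT signal was normalized to CellTiter-Glo viability per matching condition and to DMSO.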

CDK6 = CDK6 (Homo sapiens, UniProt Q00534); assay: Kinase degradation by Western blotting, CDK6; format: cell-based; conditions: read-out: DC50 CDK6, MOLM-14 cells, 24 hours
Chain of CDK6 (Q00534 whole entry): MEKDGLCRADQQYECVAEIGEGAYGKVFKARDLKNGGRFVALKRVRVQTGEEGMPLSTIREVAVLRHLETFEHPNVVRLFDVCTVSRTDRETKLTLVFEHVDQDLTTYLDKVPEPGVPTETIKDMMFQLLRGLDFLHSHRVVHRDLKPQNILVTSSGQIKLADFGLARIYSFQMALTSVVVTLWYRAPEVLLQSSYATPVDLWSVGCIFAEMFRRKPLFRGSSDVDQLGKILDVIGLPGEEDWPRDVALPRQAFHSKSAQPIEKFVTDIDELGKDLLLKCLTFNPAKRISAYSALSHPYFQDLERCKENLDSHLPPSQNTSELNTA
Summary of the method: as §1

WEE1 = WEE1 (Homo sapiens, UniProt P30291); assay: Kinase degradation by Western blotting, WEE1; format: cell-based; conditions: MOLM-14 cells
Chain of WEE1 (P30291 whole entry): as the sequence (P30291 whole entry, the tested form may be a part) above
Summary of the method: as §1

CDK4 [5] = biological target: T3, CDK4 (Homo sapiens, UniProt P11802); assay: HiBiT degradation assay, CDK4; format: cell-based
T3 sequence (P11802 whole entry): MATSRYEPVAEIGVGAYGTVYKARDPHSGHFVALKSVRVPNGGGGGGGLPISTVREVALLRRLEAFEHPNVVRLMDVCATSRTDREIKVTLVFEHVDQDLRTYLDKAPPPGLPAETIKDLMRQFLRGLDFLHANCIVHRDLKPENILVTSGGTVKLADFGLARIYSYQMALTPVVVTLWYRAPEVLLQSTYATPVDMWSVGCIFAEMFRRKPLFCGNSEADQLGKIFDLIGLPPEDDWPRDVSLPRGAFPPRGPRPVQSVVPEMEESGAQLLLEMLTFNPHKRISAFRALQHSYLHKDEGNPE
Summary of the method: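 MOLM-14 cells were lentivirally transduced with HiBiT-tagged kinase (GSGS linker, EF1a promoter) and pooled after 1 μg/ml puromycin selection. Cells were pretreated for 2 h with 1 μM MLN4924, then treated with test compound for 6 h in triplicate or quadruplicate. Lytic HiBiT luminescence was normalised to the matching CellTiter-Glo viability signal and to DMSO for each treatment.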

CDK4 [6] = biological target: T3, CDK4; assay: Kinase degradation by Western blotting, CDK4; format: cell-based; conditions: MOLM-14 cells
Summary of the method: as §1

FAK = FAK (Homo sapiens, UniProt Q05397); assay: Kinase degradation by Western blotting, FAK; format: cell-based; conditions: read-out: DC50 FAK, MOLM-14 cells, 24 hours
Chain of FAK (Q05397 whole entry): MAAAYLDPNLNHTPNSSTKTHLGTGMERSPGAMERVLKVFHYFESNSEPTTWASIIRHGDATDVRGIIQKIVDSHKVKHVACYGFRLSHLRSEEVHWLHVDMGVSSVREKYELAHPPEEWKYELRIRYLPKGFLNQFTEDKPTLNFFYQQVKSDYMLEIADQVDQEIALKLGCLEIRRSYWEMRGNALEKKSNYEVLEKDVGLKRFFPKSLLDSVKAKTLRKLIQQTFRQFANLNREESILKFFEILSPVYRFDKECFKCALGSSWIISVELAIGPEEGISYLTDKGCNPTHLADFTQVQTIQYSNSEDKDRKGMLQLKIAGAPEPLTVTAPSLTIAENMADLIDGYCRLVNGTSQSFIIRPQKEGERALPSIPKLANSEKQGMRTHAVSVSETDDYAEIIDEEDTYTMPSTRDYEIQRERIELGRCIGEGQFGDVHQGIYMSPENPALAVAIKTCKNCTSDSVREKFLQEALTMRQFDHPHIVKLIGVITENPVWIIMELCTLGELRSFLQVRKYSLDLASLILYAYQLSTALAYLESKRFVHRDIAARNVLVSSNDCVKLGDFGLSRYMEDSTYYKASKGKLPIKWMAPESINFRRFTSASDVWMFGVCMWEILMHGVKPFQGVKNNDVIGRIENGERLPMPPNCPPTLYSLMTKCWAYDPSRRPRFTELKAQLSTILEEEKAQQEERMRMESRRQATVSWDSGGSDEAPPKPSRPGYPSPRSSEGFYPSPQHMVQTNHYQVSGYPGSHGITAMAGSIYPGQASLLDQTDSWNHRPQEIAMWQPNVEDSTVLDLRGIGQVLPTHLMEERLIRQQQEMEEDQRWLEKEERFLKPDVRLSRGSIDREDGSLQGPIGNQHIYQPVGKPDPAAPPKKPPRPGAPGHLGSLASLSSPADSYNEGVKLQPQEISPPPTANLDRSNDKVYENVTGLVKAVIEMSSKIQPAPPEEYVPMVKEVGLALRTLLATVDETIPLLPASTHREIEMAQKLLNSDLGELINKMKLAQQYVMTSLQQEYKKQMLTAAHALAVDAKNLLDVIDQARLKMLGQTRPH
Summary of the method: as §1

WEE1 and CDK4 RNA = assay: RT-PCR of WEE1 and CDK4 RNA; format: cell-based, human; conditions: MOLM-14 cells, 1 μM, 24 hours
[7] = biological target: T4, His6-GST-KLHDC2 (residues 1-362, propellor domain, lacking the autoinhibitory C-terminus) (UniProt Q9Y2U9 1-362); assay: AlphaScreen or HTRF
T4 sequence (looked up): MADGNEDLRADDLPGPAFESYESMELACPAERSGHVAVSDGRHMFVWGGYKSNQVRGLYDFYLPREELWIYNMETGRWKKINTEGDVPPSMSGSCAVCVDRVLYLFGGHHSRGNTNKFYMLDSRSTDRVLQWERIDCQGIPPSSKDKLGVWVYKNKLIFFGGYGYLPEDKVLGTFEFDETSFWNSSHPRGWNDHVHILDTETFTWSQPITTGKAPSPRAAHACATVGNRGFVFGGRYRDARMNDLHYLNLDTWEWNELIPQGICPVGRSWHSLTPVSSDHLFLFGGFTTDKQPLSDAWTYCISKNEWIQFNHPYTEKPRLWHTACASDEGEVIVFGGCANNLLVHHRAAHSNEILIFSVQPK

[8] = 1 μM MLN4924 two hours, then six-hour experiment

C=CCn1c(=O)c2cnc(Nc3ccc(N4CCN(C)CC4)cc3)nc2n1-c1cccc(C(C)(C)O)n1 [AZD1775, reference compound]
WEE1 target engagement (in words) ([1]; YHJ1039 versus AZD1775): comparable

CS(=O)(=O)Nc1cccc(-c2csc3cnc(Nc4ccc(N5CCN(CCCCCOc6cccc7c6C(=O)N(C6CCC(=O)NC6=O)C7=O)CC5)cc4)nc23)c1 (centres unmarked) [DB0614, reference compound]
kinase degradation activity compared between compounds [2]: more effective kinase degrader than KYH1872 (26) | cytotoxicity [3]: cytotoxic

KYH1872 (26): two-PEG linker connects YHJ1039 with a seven amino acid SelK peptide (PPPMAGG) ({YHJ1039-two‑PEG linker}-PPPMAGG; reading uncertain)
DC50 (NEK9): 1000 nM | effect on cell proliferation with MLN4924 co-treatment (MOLM-14 cells; co-treatment with increasing concentrations of MLN4924): blunted the negative effect | EC50 (MOLM-14 cells; read-out: Cell viability (EC50), MOLM-14 cells, 72 hours after treatment): 1060 nM | induced KLHDC2-WEE1 binding (KLHDC2-WEE1): can induce between KLHDC2-WEE1 binding | WEE1 and CDK4 degradation in MOLM-14 and MV4-11 cells (WEE1 and CDK4): displayed WEE1 and CDK4 degradation | kinase degradation (Western blot, in words) ([2]; KYH1872 at 1 and 10 μM): induced the degradation | kinase degradation activity compared between compounds [2]: slightly improved degradation activity when compared with KYH1886 (25) | KLHDC2 binding (in words) (KLHDC2; biochemical binding assay, limit of detection ~2 nM): binds to the KLHDC2 protein; also recorded: tighter than the limit of detection | WEE1 degradation after MLN4924 pretreatment (HiBiT) [4, 8]: prevented WEE1 and CDK4 degradation | DC50 WEE1-KD (HiBiT) ([4]; MOLM-14 cells, six hours, n.d. = not determined (no degradation)): 1,290 nM | DC50 (CDK6): 1070 nM | DC50 (WEE1; read-out: DC50 WEE1, Western blotting, 24 hours): 302 nM | time at which WEE1 degradation was observable (WEE1; time course Western blot): 12 h | CDK4 degradation after MLN4924 pretreatment (HiBiT) (CDK4 [5]; [8]): prevented WEE1 and CDK4 degradation | Dmax CDK4 (HiBiT) (CDK4 [5]; maximum total fraction of the target degraded, given as a fraction, MOLM-14 cells, six hours): 0.32 | WEE1 engagement, fold less efficient than ZNL-02-096 ([1]; MLN4924 pretreated): ~ 300 fold | DC50 (CDK4 [6]; read-out: DC50 CDK4, Western blotting, 24 hours): 457 nM | time at which CDK4 degradation was observable (CDK4 [6]; time course Western blot): 12 h | DC50 (FAK): 933 nM | WEE1 and CDK4 RNA levels (WEE1 and CDK4 RNA): not changed

KYH2011 (27): identical to KYH1872 (26) except reversed methionine stereocenter, PPP(D-Met)AGG ({YHJ1039-PEG2′}-PPP[dM]AGG; reading uncertain; also: printed as PPP(D-Met)AGG)
inhibition of cell proliferation (in words) (MOLM-14 cells; MOLM-14 cells, 72 hours): did not cause kinase degradation or inhibit cell proliferation | Kd (KLHDC2; read-out: KLHDC2 binding (KD), TR-FRET, FITC-PPPMAGG probe, His6-GST-KLHDC2): 155 nM

{YHJ1039-two‑PEG linker}-PPPMAGG (reading uncertain) [KYH1872 (26)]
Kd [7]: < 2 nM
